The text below walks through data of ChEMBL document CHEMBL3271979, “Inhibition of solid tumors by nitrosoureas. 1. Lewis lung carcinoma” (1977).

Test [1] in a line: Antitumor activity against mouse early Lewis lung carcinoma allografted in BDF1 mouse assessed as increase in host life span at 15 mg/kg, ip administered as single dose on 1 or 2 days post-tumor implantation. It counts as functional. The note with it: route intraperitoneal. An outline of the steps:
(§1)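 BDF1 mice (C57Blk/6 × DBA/2) implanted sc by trocar with ~40 mg Lewis lung tumor fragments from bacteriologically sterile donor tumors. Single ip dose on day 1 or 2, as a solution or suspension in water (CMC or gum acacia) or saline (HPC or Tween 80). Read-out is […]. Same-dose toxicity controls were run in nontumor-bearing mice.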

Test [2] in a line: Antitumor activity against mouse early Lewis lung carcinoma allografted in BDF1 mouse assessed as increase in host life span at 10 mg/kg, ip administered as single dose on 1 or 2 days post-tumor implantation. It counts as functional. Particulars: route intraperitoneal. An outline of the steps:
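Early disease: BDF1 mice carrying sc trocar implants of about 40 mg Lewis lung fragments. One ip dose given on day 1 or 2 after implant, in distilled water or saline, at ≤0.5 ml. Endpoints were % increase in life-span of dying animals and delay in days for the primary tumor to reach 1 g. Untreated controls served as reference.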

Test [3] is described as follows: Antitumor activity against mouse early Lewis lung carcinoma allografted in BDF1 mouse assessed as time delay in tumor growth at 15 mg/kg, ip administered as single dose on 1 or 2 days post-tumor implantation. It is filed as functional. The note with it: route intraperitoneal. An outline of the steps: (§2)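 BDF1 mice (C57Blk/6 × DBA/2) implanted sc by trocar with ~40 mg Lewis lung tumor fragments from bacteriologically sterile donors. A single ip dose was given on day 1 or 2, as a solution or suspension in water or saline with suspending agent, at ≤0.5 ml. Tumors were measured by caliper at least twice weekly, with weight = ab²/2. Delay was taken as the days for the tumor to reach 1 g.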

Test [4] relates to Mus musculus. Kind of test: Antitumor activity against mouse advanced Lewis lung carcinoma allografted in BDF1 mouse assessed as disease cure at 22 mg/kg, ip administered as single dose on 7th day post-tumor implantation measured for 80 days post-drug treatment. It counts as functional, organism-based. The arrangement: dose 22 mg/kg. The essentials: (§3)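 BDF1 mice (C57Blk/6 × DBA/2) implanted sc by trocar with Lewis lung tumor fragments of about 40 mg, taken only from bacteriologically sterile donor tumors. Mice bearing tumors of about 400 mg (day 6-7) were selected. Each received a single ip dose on day 7, at or below the LD10 in normal mice. Groups were of 10 mice. Tumor weight was taken from calipers as w = ab²/2, measured at least twice weekly. Matched non-tumor mice served as toxicity controls.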

A short description of test [5]: Antitumor activity against mouse advanced Lewis lung carcinoma allografted in BDF1 mouse assessed as increase in host life span at 22 mg/kg, ip administered as single dose on 7th day post-tumor implantation. It is filed as functional. Particulars: route intraperitoneal. The essentials: (§4)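 BDF1 mice (C57Blk/6 × DBA/2) implanted sc by trocar with about 40 mg Lewis lung tumor fragments from bacteriologically sterile donors. Advanced-disease groups held tumors of about 400 mg by day 6-7, sized by caliper (w = ab²/2). Single ip injection on day 7, in water or saline vehicle, at or below the LD10 in normal mice. Tumors measured at least twice weekly.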

Test [6] is described as follows: Antitumor activity against mouse early Lewis lung carcinoma allografted in BDF1 mouse assessed as time delay in tumor growth at 10 mg/kg, ip administered as single dose on 1 or 2 days post-tumor implantation. It is filed as functional. The note with it: route intraperitoneal. An outline of the steps: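 Sc trocar implants of about 40 mg Lewis lung fragments in BDF1 mice. A single ip injection was given on day 1 or 2, in water or physiological saline, at ≤0.5 ml. Tumor size came from caliper length and width as w = ab²/2, measured at least twice weekly. Growth delay is the extra days taken to reach 1 g, compared with untreated controls.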

Test [7] in a line: Antitumor activity against mouse early Lewis lung carcinoma allografted in ip dosed BDF1 mouse assessed as disease cure administered as single dose on 1 or 2 days post-tumor implantation measured for 80 days post-drug treatment. It is filed as functional. An outline of the steps:
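BDF1 mice implanted sc by trocar with ~40 mg Lewis lung fragments from sterile donor tumors. A single ip dose was given on day 1 or 2 after implant, in water or saline vehicle. Cures were scored in animals observed for at least 80 days after treatment. Drug-toxicity controls were matched non-tumor-bearing mice monitored for body weight and deaths.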

Test [8] in a line: Ratio of ED50 for antitumor activity against mouse L1210 cells allografted in ip dosed mouse to LD10 for mouse.
Test [9] relates to Mus musculus. Description: Antitumor activity against mouse advanced Lewis lung carcinoma allografted in ip dosed BDF1 mouse assessed as complete regression of established tumor administered as single dose on day 6 or 7 post-tumor implantation. It counts as functional, organism-based. The essentials:
as §3

In test [10] the test system is Mus musculus. Description: Antitumor activity against mouse advanced Lewis lung carcinoma allografted in ip dosed BDF1 mouse assessed as disease cure administered as single dose on day 6 or 7 post-tumor implantation. It counts as functional, organism-based. The essentials:
as §3

Test [11] is described as follows: Antitumor activity against mouse early Lewis lung carcinoma allografted in BDF1 mouse assessed as increase in host life span at 20 mg/kg, ip administered as single dose on 1 or 2 days post-tumor implantation. It is filed as functional. The note with it: route intraperitoneal. The essentials: as §1
Test [12] in a line: Antitumor activity against mouse early Lewis lung carcinoma allografted in BDF1 mouse assessed as increase in host life span at 30 mg/kg, ip administered as single dose on 1 or 2 days post-tumor implantation. It counts as functional. Particulars: route intraperitoneal. An outline of the steps: as §1
Test [13] can be described thus: Antitumor activity against mouse early Lewis lung carcinoma allografted in BDF1 mouse assessed as time delay in tumor growth at 20 mg/kg, ip administered as single dose on 1 or 2 days post-tumor implantation. It is filed as functional. Particulars: route intraperitoneal. An outline of the steps: as §2
The nature of test [14]: Antitumor activity against mouse early Lewis lung carcinoma allografted in BDF1 mouse assessed as time delay in tumor growth at 30 mg/kg, ip administered as single dose on 1 or 2 days post-tumor implantation. It is filed as functional. The note with it: route intraperitoneal. The essentials:
as §2

Test [15] can be described thus: Antitumor activity against mouse advanced Lewis lung carcinoma allografted in ip dosed BDF1 mouse assessed as increase in host lifespan administered as single dose on day 6 or 7 post-tumor implantation. It is filed as functional. An outline of the steps:
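Advanced Lewis lung model: about 40 mg fragments implanted sc by trocar into BDF1 mice, and mice with tumors of about 400 mg (day 6-7) selected. Tumor weight from calipers, w = ab²/2. Agent given as one ip dose in distilled water or physiological saline. Nontumor-bearing mice received matching doses as toxicity controls.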

A short description of test [16]: Antitumor activity against mouse early Lewis lung carcinoma allografted in BDF1 mouse assessed as increase in host life span at 32 mg/kg, ip administered as single dose on 1 or 2 days post-tumor implantation. It is filed as functional. Particulars: route intraperitoneal. The essentials: as §1
Test [17] in a line: Antitumor activity against mouse early Lewis lung carcinoma allografted in BDF1 mouse assessed as increase in host life span at 21 mg/kg, ip administered as single dose on 1 or 2 days post-tumor implantation. It is filed as functional. The note with it: route intraperitoneal. An outline of the steps:
as §1

Test [18] is described as follows: Antitumor activity against mouse early Lewis lung carcinoma allografted in BDF1 mouse assessed as time delay in tumor growth at 32 mg/kg, ip administered as single dose on 1 or 2 days post-tumor implantation. It is filed as functional. Particulars: route intraperitoneal. The essentials: as §2
A short description of test [19]: Antitumor activity against mouse early Lewis lung carcinoma allografted in BDF1 mouse assessed as time delay in tumor growth at 21 mg/kg, ip administered as single dose on 1 or 2 days post-tumor implantation. It is filed as functional. Particulars: route intraperitoneal. An outline of the steps: as §2
The subject of test [20] is Mus musculus. Description: Antitumor activity against mouse advanced Lewis lung carcinoma allografted in BDF1 mouse assessed as disease cure at 33 mg/kg, ip administered as single dose on 7th day post-tumor implantation measured for 80 days post-drug treatment. It counts as functional, organism-based. The arrangement: dose 33 mg/kg. The essentials: as §3
Test [21] in a line: Antitumor activity against mouse advanced Lewis lung carcinoma allografted in BDF1 mouse assessed as increase in host life span at 33 mg/kg, ip administered as single dose on 7th day post-tumor implantation. Particulars: route intraperitoneal. It counts as functional. An outline of the steps: as §4

Activity calls are given as the source filed them. The rule behind the calls is not given here. Where only a bound is given, the exact number is not on record here.

For the molecule `O=NN(CCCl)C(=O)NC1CSCSC1`, in test [1], the ILS at 15 mg/kg came to 42%. Besides, in test [2], the ILS at 10 mg/kg stood at 24%. Besides, the Time was 4.5 days in test [3] and 3.5 days in test [6]. The result in the test with Mus musculus [4] and in the test with Mus musculus [10] was inactive. The ILS at 22 mg/kg in [5] was 36%. Besides, the Activity in [7] turned out to be 10%. Also, the Ratio in test [8] worked out at 0.3. The inhibition result in the test with Mus musculus [9] was “Active”.

`C[C@H]1SC[C@@H](NC(=O)N(CCCl)N=O)CS1`: the ILS at 20 mg/kg in test [11] amounted to 0%. Further, the ILS at 30 mg/kg in test [12] worked out at 42%. Also, the Time in test [13] is 8.1 days; in test [14], 18 days. Moreover, in test [7], the Activity was 10%. Further, in test [8], the Ratio is reported as 0.4. Besides, in the test on Mus musculus [9], the inhibition result is “inactive”. In test [15], the ILS is on record as less than 25%.

In the case of `O=NN(CCF)C(=O)NC1CCS(=O)(=O)CC1`, the ILS at 32 mg/kg in test [16] amounted to 0%. Also, the ILS at 21 mg/kg in test [17] was determined as 18%. The values for the Time in test [18] and in test [19] were 15 days and 8.3 days, respectively. Moreover, the outcome with Mus musculus [20] and in the test with Mus musculus [10] was inactive. Moreover, the ILS at 33 mg/kg in test [21] turned out to be 0%. Besides, the Activity in test [7] was 10%. Moreover, in [8], the Ratio worked out at 0.3. The inhibition result in the test on Mus musculus [9] was “inactive”. Also, the ILS in test [15] is listed as more than 25%.
